Five compounds from ChEMBL document CHEMBL1765022, “Synthesis and biological evaluation of tetracyclic thienopyridones as antibacterial and antitumor agents” (Bioorg Med Chem, 2011) can be followed below.

Assay [1] deals with Acinetobacter baumannii. The experiment in a line: Antimicrobial activity against Acinetobacter baumannii ATCC 19606 by broth dilution method. The class given is functional. In short, it runs like this: (§1)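 Twofold serial broth dilution in Mueller Hinton Broth. […] Growth (drug-free), DMSO solvent and organism-free sterility tubes were included. Three replicates per organism, at least three independent experiments.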

The subject of assay [2] is Staphylococcus aureus. The experiment in a line: Antimicrobial activity against quinilone-pencillin-resistant Staphylococcus aureus isolate SAR 72 by broth dilution method. Format: functional. The method in brief:
(§2)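 Twofold serial broth dilution in Mueller Hinton Broth. […] Drug-free tubes, DMSO-only tubes and organism-free tubes served as growth, solvent and sterility controls. Three replicates per organism, at least three independent experiments.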
In general terms: Broth dilution looks for growth in wells or tubes with falling amounts of substance.

Assay [3] can be described thus: Inhibition of Escherichia coli topoisomerase 4 assessed as decatenation of kDNA after 30 mins by electrophoresis. In short, it runs like this:
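E. coli topoisomerase IV decatenation of kinetoplast DNA was run in 40 mM HEPES-KOH pH 7.6 with 100 mM potassium glutamate, at varying compound amounts. Products were separated by agarose electrophoresis and quantified by gel documentation. IC₅₀ (µg/mL) is the concentration halving decatenation relative to drug-free enzyme control.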

In assay [4] the test system is Escherichia coli. The experiment in a line: Antimicrobial activity against Escherichia coli ATCC 8739 by broth dilution method. Format: functional. The method in brief:
as §1

The test system of assay [5] is Staphylococcus aureus. The experiment in a line: Antimicrobial activity against quinilone-pencillin-resistant Staphylococcus aureus isolate SAR 4790 by broth dilution method. Format: functional. In short, it runs like this: as §2
A further assay relates to Saccharomyces cerevisiae. Nature of the assay: Antimicrobial activity against Saccharomyces cerevisiae ATCC 9763 by broth dilution method. Format: functional. The method in brief:
(§3)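 Fungi were tested by twofold serial broth dilution in Sabouraud Dextrose Broth. Inoculum was 1x10³ CFU/mL, with 48 h at 30 °C before MIC determination. Growth, DMSO solvent and sterility controls were included. Three replicates per organism, at least three independent experiments.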

The next assay has as its system Pseudomonas aeruginosa. The experiment in a line: Antimicrobial activity against Pseudomonas aeruginosa ATCC 9027 by broth dilution method. Format: functional. In short, it runs like this:
as §1

In another assay the test system is Haemophilus influenzae. Nature of the assay: Antimicrobial activity against Haemophilus influenzae ATCC 19418 by broth dilution method. Format: functional. In short, it runs like this:
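H. influenzae was grown in Haemophilus Test Medium using twofold serial broth dilution. […] Drug-free, DMSO-only and organism-free control tubes were included. Triplicates, with at least three independent experiments.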

Assay [6] has as its system Acinetobacter baumannii. The experiment in a line: Antimicrobial activity against quinilone-pencillin-resistant Acinetobacter baumannii clinical isolate by broth dilution method. The class given is functional.
For the next assay, the system named is Bacillus cereus. The experiment in a line: Antimicrobial activity against Bacillus cereus ATCC 11778 by broth dilution method. Format: functional. In short, it runs like this: as §1
Another assay deals with Bacillus subtilis. The experiment in a line: Antimicrobial activity against Bacillus subtilis ATCC 6633 by broth dilution method. The class given is functional. The method in brief:
as §1

The test system of the next assay is A549. The experiment in a line: Antitumor activity against human A549 cells after 72 hrs by MTT assay. The class given is functional, cell-based. To be noted: A549, 72 h. The method in brief: (§4)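 Cells were kept at 37 °C in 5% CO₂, in medium with 2 mM glutamine and 10% FBS; HuDe fibroblasts were grown in DMEM. Compounds were freshly dissolved in DMSO (final ≤0.1% v/v; controls received equal solvent) and applied at 0.1–20 µM for 72 h. Viability was read by MTT. IC₅₀ was extrapolated from Hill-fitted dose–response curves, from at least three independent experiments.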
Background: Formazan colour is commonly taken as a measure of viable cells.

Assay [7] deals with Staphylococcus epidermidis. Nature of the assay: Antimicrobial activity against quinilone-pencillin-resistant Staphylococcus epidermidis clinical isolate by broth dilution method. The class given is functional.
The test system of the next assay is MCF7. The experiment in a line: Antitumor activity against human MCF7 cells after 72 hrs by MTT assay. Format: functional, cell-based. As to conditions: MCF7, 72 h. The method in brief: as §4
In another assay the test system is Candida tropicalis. Nature of the assay: Antimicrobial activity against Candida tropicalis ATCC 1369 by broth dilution method. The class given is functional. In short, it runs like this:
as §3

In assay [8] the test system is Staphylococcus aureus. The experiment in a line: Antimicrobial activity against Staphylococcus aureus ATCC 6538 by broth dilution method. The class given is functional. The method in brief:
as §1

The next assay has as its system Aspergillus niger. Nature of the assay: Antimicrobial activity against Aspergillus niger ATCC 6275 by broth dilution method. The class given is functional. In short, it runs like this: as §3
Assay [9] relates to Escherichia coli. Nature of the assay: Antimicrobial activity against quinilone-pencillin-resistant Escherichia coli clinical isolate by broth dilution method. Format: functional.
Assay [10] deals with Staphylococcus epidermidis. Nature of the assay: Antimicrobial activity against Staphylococcus epidermidis ATCC 12228 by broth dilution method. The class given is functional. In short, it runs like this:
as §1

The nature of assay [11]: Inhibition of Escherichia coli DNA gyrase assessed as reduction of DNA supercoiling activity using pBR322 DNA substrate after 30 mins by electrophoresis.
Another assay deals with NHDF. Nature of the assay: Antitumor activity against human NHDF cells after 72 hrs by MTT assay. Format: functional, cell-based. The method in brief: as §4
The nature of assay [12]: Antimicrobial activity against Bacillus thuringiensis var.kurstaki BGSC 4D1 by broth dilution method. The class given is functional, Bacillus thuringiensis serovar kurstaki. The method in brief:
as §1

Another assay relates to Priestia megaterium. The experiment in a line: Antimicrobial activity against Bacillus megaterium ATCC 19213 by broth dilution method. Format: functional. The method in brief:
as §1

Converted amounts (≈) assume the structure as drawn.

As a reminder, the IC50 is the concentration at which inhibition is half-maximal. Regarding `O=C(O)c1cn(C2CC2)c2sc3c4ccccc4[nH]c3c2c1=O`, the MIC was 0.07 µg/mL (≈ 0.216 µM) against Acinetobacter baumannii [1]; 0.7 µg/mL (≈ 2.16 µM) against Staphylococcus aureus [2]; 25 µg/mL (≈ 77.1 µM) in the assay with Escherichia coli [4]; more than 100 µg/mL in the assay with Staphylococcus aureus [5]; more than 100 µg/mL against Saccharomyces cerevisiae; more than 100 µg/mL against Pseudomonas aeruginosa. For the same compound, the MIC in the assay with Haemophilus influenzae is 0.03 µg/mL (≈ 0.0925 µM); in the assay with Acinetobacter baumannii [6] it was more than 100 µg/mL; against Bacillus cereus it was 0.007 µg/mL (≈ 0.0216 µM); in the assay on Bacillus subtilis, 0.015 ng/mL (≈ 4.62e-05 µM); in assay [7], 3 µg/mL (≈ 9.25 µM); in the assay with Candida tropicalis, more than 100 µg/mL. Moreover, the MIC is 0.003 µg/mL (≈ 0.00925 µM) against Staphylococcus aureus [8]; more than 100 µg/mL with Aspergillus niger; more than 100 µg/mL against Escherichia coli [9]; 0.03 µg/mL (≈ 0.0925 µM) in assay [10]; 0.007 µg/mL (≈ 0.0216 µM) in [12]; 0.015 ng/mL (≈ 4.62e-05 µM) in the assay on Priestia megaterium. For the same compound, the half-inhibitory concentration (IC50) in assay [3] was more than 24 µg/mL; in the assay on A549, 10 µM; with MCF7, 5.2 µM; in assay [11], 1 µg/mL (≈ 3.08 µM); with NHDF it was more than 10 µM.

As for `Cc1ccc2c(c1)[nH]c1c2sc2c1c(=O)c(C(=O)O)cn2C1CC1`, the MIC in the assay on Acinetobacter baumannii [1] was 0.7 µg/mL (≈ 2.07 µM); with Staphylococcus aureus [2], 12 µg/mL (≈ 35.5 µM); against Escherichia coli [4], more than 100 µg/mL; against Staphylococcus aureus [5], more than 100 µg/mL; in the assay on Saccharomyces cerevisiae, more than 100 µg/mL; against Pseudomonas aeruginosa it was more than 100 µg/mL. Further, the MIC was 1.5 µg/mL (≈ 4.43 µM) in the assay with Haemophilus influenzae; more than 100 µg/mL against Acinetobacter baumannii [6]; 0.3 µg/mL (≈ 0.887 µM) against Bacillus cereus; 0.3 ng/mL (≈ 0.000887 µM) in the assay on Bacillus subtilis; 25 µg/mL (≈ 73.9 µM) in assay [7]; more than 100 µg/mL against Candida tropicalis. Also, the MIC was 0.07 µg/mL (≈ 0.207 µM) against Staphylococcus aureus [8]; more than 100 µg/mL with Aspergillus niger; 0.3 µg/mL (≈ 0.887 µM) in assay [10]; 0.15 µg/mL (≈ 0.443 µM) in [12]; 7 ng/mL (≈ 0.0207 µM) in the assay with Priestia megaterium. The figures for the IC50 with A549, with MCF7 and in the assay on NHDF were 6.9 µM, 2.8 µM and more than 10 µM, respectively.

`COc1ccc2c(c1)[nH]c1c2sc2c1c(=O)c(C(=O)O)cn2C1CC1`: the MIC in the assay with Acinetobacter baumannii [1] was 3 µg/mL (≈ 8.47 µM); against Staphylococcus aureus [2], 1.5 µg/mL (≈ 4.23 µM); against Escherichia coli [4], more than 100 µg/mL; with Staphylococcus aureus [5] it was more than 100 µg/mL; against Saccharomyces cerevisiae, more than 100 µg/mL; against Pseudomonas aeruginosa, more than 100 µg/mL. The MIC with Haemophilus influenzae is 0.15 µg/mL (≈ 0.423 µM); against Acinetobacter baumannii [6], more than 100 µg/mL; against Bacillus cereus it was 0.03 µg/mL (≈ 0.0847 µM); with Bacillus subtilis it was 0.3 ng/mL (≈ 0.000847 µM); in [7] it was 6 µg/mL (≈ 16.9 µM); against Candida tropicalis, more than 100 µg/mL. The MIC with Staphylococcus aureus [8] was 0.015 µg/mL (≈ 0.0423 µM); with Aspergillus niger, more than 100 µg/mL; in [10] it was 0.15 µg/mL (≈ 0.423 µM); in assay [12], 0.007 µg/mL (≈ 0.0198 µM); with Priestia megaterium, 0.03 ng/mL (≈ 8.47e-05 µM). Also, the IC50 was more than 24 µg/mL in assay [3]; 2.6 µM in the assay on A549; 1.6 µM in the assay with MCF7; 1.1 µg/mL (≈ 3.1 µM) in [11]; more than 10 µM in the assay with NHDF.

Take `COc1c(C)cc2c([nH]c3c2sc2c3c(=O)c(C(=O)O)cn2C2CC2)c1C`: the MIC in the assay on Acinetobacter baumannii [1] was more than 100 µg/mL; in the assay on Staphylococcus aureus [2], 3 µg/mL (≈ 7.84 µM); in the assay on Escherichia coli [4], more than 100 µg/mL; against Staphylococcus aureus [5], more than 100 µg/mL; against Saccharomyces cerevisiae, more than 100 µg/mL; against Pseudomonas aeruginosa it was more than 100 µg/mL. The MIC in the assay on Haemophilus influenzae was 6 µg/mL (≈ 15.7 µM); against Bacillus cereus, 3 µg/mL (≈ 7.84 µM); in the assay with Bacillus subtilis it was 3000 ng/mL (≈ 7.84 µM); in assay [7] it was 3 µg/mL (≈ 7.84 µM); in the assay with Candida tropicalis, more than 100 µg/mL; in the assay on Staphylococcus aureus [8] it was 6 µg/mL (≈ 15.7 µM). The MIC with Aspergillus niger is more than 100 µg/mL; in assay [10] it was 3 µg/mL (≈ 7.84 µM); in assay [12], 1.5 µg/mL (≈ 3.92 µM); with Priestia megaterium, 3000 ng/mL (≈ 7.84 µM). In addition, the concentration for half-maximal inhibition (IC50) in the assay on A549 is 4.7 µM; in the assay on MCF7, 2.5 µM; with NHDF, more than 10 µM.

Take `O=C(O)c1cn(C2CC2)c2sc3c4ccc(F)cc4[nH]c3c2c1=O`: the MIC against Acinetobacter baumannii [1] is 0.15 µg/mL (≈ 0.438 µM); against Staphylococcus aureus [2] it was 0.7 µg/mL (≈ 2.04 µM); in the assay with Escherichia coli [4], 50 µg/mL (≈ 146 µM); against Staphylococcus aureus [5], more than 100 µg/mL; against Saccharomyces cerevisiae it was 12 µg/mL (≈ 35.1 µM); against Pseudomonas aeruginosa, more than 100 µg/mL. The MIC in the assay on Haemophilus influenzae is 0.15 µg/mL (≈ 0.438 µM); against Acinetobacter baumannii [6], more than 100 µg/mL; against Bacillus cereus, 0.007 µg/mL (≈ 0.0204 µM); with Bacillus subtilis, 0.015 ng/mL (≈ 4.38e-05 µM); in assay [7], 1.5 µg/mL (≈ 4.38 µM); against Candida tropicalis it was more than 100 µg/mL. Moreover, the MIC against Staphylococcus aureus [8] was 0.003 µg/mL (≈ 0.00876 µM); in the assay with Aspergillus niger, more than 100 µg/mL; in the assay with Escherichia coli [9], more than 100 µg/mL; in assay [10], 0.03 µg/mL (≈ 0.0876 µM); in assay [12], 0.003 µg/mL (≈ 0.00876 µM); with Priestia megaterium it was 0.015 ng/mL (≈ 4.38e-05 µM). Besides, the 50% inhibitory concentration (IC50) was 2.7 µM with A549, 1.9 µM in the assay on MCF7 and more than 10 µM with NHDF.
